Measurements published in ChEMBL document CHEMBL1129264, “Mercaptoacyl dipeptides as orally active dual inhibitors of angiotensin-converting enzyme and neutral endopeptidase” (1996).
Blank lines part the entries; values can stand above or below the molecule they belong to.

Assays:
Type in all cases: organism-based
[1] = biological target: T1, Angiotensin-converting enzyme (Rattus norvegicus) (UniProt P47820); assay: Compound was tested for plasma inhibition of Angiotensin I converting enzyme activity in the conscious rat. Expressed as Inhibition of AI pressor response at 6 hr at a dose of 14.4 mg/kg po; design: dose 14.4 mg/kg
T1 sequence (whole entry): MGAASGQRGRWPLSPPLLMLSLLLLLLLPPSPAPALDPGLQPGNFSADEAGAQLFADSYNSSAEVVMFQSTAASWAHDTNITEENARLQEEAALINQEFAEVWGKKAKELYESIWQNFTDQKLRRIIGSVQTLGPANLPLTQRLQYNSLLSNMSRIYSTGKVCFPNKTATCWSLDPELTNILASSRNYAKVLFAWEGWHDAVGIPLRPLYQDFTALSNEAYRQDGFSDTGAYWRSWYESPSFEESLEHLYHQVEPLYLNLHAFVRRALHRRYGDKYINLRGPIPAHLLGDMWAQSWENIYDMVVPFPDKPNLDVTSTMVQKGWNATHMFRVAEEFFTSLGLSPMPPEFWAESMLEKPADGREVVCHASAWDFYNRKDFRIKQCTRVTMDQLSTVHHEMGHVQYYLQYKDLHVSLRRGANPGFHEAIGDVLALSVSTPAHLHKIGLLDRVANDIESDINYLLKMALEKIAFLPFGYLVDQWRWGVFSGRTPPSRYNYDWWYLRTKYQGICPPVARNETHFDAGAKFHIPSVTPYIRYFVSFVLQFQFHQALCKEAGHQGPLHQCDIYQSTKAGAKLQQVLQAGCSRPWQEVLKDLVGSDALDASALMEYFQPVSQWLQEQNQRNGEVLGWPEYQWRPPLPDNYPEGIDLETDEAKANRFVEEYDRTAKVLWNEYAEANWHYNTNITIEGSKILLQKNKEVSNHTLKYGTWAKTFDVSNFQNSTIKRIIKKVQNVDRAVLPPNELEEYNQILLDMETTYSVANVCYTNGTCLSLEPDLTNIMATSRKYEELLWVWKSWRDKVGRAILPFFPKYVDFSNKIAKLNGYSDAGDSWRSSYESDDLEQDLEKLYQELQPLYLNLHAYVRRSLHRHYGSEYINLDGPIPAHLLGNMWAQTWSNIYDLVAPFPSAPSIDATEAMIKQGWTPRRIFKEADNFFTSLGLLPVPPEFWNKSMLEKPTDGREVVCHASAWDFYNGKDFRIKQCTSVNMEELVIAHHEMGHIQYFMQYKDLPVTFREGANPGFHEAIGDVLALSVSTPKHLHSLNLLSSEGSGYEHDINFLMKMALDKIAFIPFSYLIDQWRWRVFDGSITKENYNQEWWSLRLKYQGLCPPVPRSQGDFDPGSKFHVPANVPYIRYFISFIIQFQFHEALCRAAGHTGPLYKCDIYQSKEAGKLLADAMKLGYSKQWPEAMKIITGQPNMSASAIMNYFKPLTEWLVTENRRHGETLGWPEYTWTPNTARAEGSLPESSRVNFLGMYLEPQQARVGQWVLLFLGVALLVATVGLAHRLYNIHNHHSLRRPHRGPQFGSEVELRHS
Procedure, shortened: (§1)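 Male conscious normotensive Sprague-Dawley rats (275-390 g), prepared under methohexital sodium (75 mg/kg ip) with femoral arterial and venous catheters. The next day, pressor responses to three angiotensin-I challenges (300 ng/kg iv) were recorded. Compound was then given orally and angiotensin-I challenges were repeated at set times. Percent inhibition is relative to the mean of the three baseline responses.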

[2] = biological target: T1, Angiotensin-converting enzyme (Rattus norvegicus); assay: Compound was tested for plasma inhibition of Angiotensin I converting enzyme activity in the conscious rat. Expressed as Inhibition of AI pressor response at 1 hr at a dose of 14.4 mg/kg po; design: dose 14.4 mg/kg
Procedure, shortened: (§2)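 Male conscious normotensive Sprague-Dawley rats (275-390 g), given femoral arterial and venous catheters under methohexital sodium (75 mg/kg ip) anesthesia. Next day, pressor responses to three angiotensin-I challenges (300 ng/kg iv) recorded by direct arterial pressure. Compound then dosed orally, and AI challenge repeated at set times. Each post-dose response compared with the mean of the three baseline responses, giving % inhibition.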

[3] = biological target: T1, Angiotensin-converting enzyme (Rattus norvegicus); assay: Compound was tested for plasma inhibition of Angiotensin I converting enzyme activity in the conscious rat. Expressed as Inhibition of AI pressor response at 4 hr at a dose of 14.4 mg/kg po; design: dose 14.4 mg/kg; procedure, shortened: as §1
[4] = biological target: T1, Angiotensin-converting enzyme (Rattus norvegicus); assay: Compound was tested for plasma inhibition of Angiotensin I converting enzyme activity in the conscious rat. Expressed as Inhibition of AI pressor response at 2 hr at a dose of 14.4 mg/kg po; design: dose 14.4 mg/kg; procedure, shortened: as §2
[5] = biological target: T1, Angiotensin-converting enzyme (Rattus norvegicus); assay: Compound was tested for plasma inhibition of Angiotensin I converting enzyme activity in the conscious rat. Expressed as Inhibition of AI pressor response at 6 hr at a dose of 13.5 mg/kg po; design: dose 13.5 mg/kg; procedure, shortened: as §1
[6] = biological target: T1, Angiotensin-converting enzyme (Rattus norvegicus); assay: Compound was tested for plasma inhibition of Angiotensin I converting enzyme activity in the conscious rat. Expressed as Inhibition of AI pressor response at 1 hr at a dose of 13.5 mg/kg po; design: dose 13.5 mg/kg; procedure, shortened: as §2
[7] = biological target: T1, Angiotensin-converting enzyme (Rattus norvegicus); assay: Compound was tested for plasma inhibition of Angiotensin I converting enzyme activity in the conscious rat. Expressed as Inhibition of AI pressor response at 4 hr at a dose of 13.5 mg/kg po; design: dose 13.5 mg/kg; procedure, shortened: as §1
[8] = biological target: T1, Angiotensin-converting enzyme (Rattus norvegicus); assay: Compound was tested for plasma inhibition of Angiotensin I converting enzyme activity in the conscious rat. Expressed as Inhibition of AI pressor response at 2 hr at a dose of 13.5 mg/kg po; design: dose 13.5 mg/kg; procedure, shortened: as §2
[9] = biological target: T1, Angiotensin-converting enzyme (Rattus norvegicus); assay: Compound was tested for plasma inhibition of Angiotensin I converting enzyme activity in the conscious rat. Expressed as Inhibition of AI pressor response at 2 hr at a dose of 13.7 mg/kg po; design: dose 13.7 mg/kg; procedure, shortened: as §2
[10] = biological target: T1, Angiotensin-converting enzyme (Rattus norvegicus); assay: Compound was tested for plasma inhibition of Angiotensin I converting enzyme activity in the conscious rat. Expressed as Inhibition of AI pressor response at 1 hr at a dose of 13.7 mg/kg po; design: dose 13.7 mg/kg; procedure, shortened: as §2
[11] = biological target: T1, Angiotensin-converting enzyme (Rattus norvegicus); assay: Compound was tested for plasma inhibition of Angiotensin I converting enzyme activity in the conscious rat. Expressed as Inhibition of AI pressor response at 4 hr at a dose of 13.7 mg/kg po; design: dose 13.7 mg/kg; procedure, shortened: as §1
[12] = biological target: T1, Angiotensin-converting enzyme (Rattus norvegicus); assay: Compound was tested for plasma inhibition of Angiotensin I converting enzyme activity in the conscious rat. Expressed as Inhibition of AI pressor response at 6 hr at a dose of 13.7 mg/kg po; design: dose 13.7 mg/kg; procedure, shortened: as §1

inhibition [1]: 26% | inhibition [2]: 29% | inhibition [3]: 36% | inhibition [4]: 37%
Structure (SMILES): CCOC(=O)[C@H](Cc1ccc(OC(=O)c2cccs2)cc1)NC(=O)C1(NC(=O)[C@H](SC(C)=O)C(C)C)CCCC1

inhibition [5]: 21% | inhibition [6]: 24% | inhibition [7]: 25% | inhibition [8]: 28%
Structure (SMILES): CCOC(=O)Oc1ccc(C[C@H](NC(=O)C2(NC(=O)[C@H](SC(C)=O)C(C)C)CCCC2)C(=O)OCC)cc1

inhibition [9]: 49% | inhibition [10]: 57% | inhibition [11]: 38% | inhibition [12]: 27%
Structure (SMILES): CCCCOC(=O)[C@H](Cc1ccc(O)cc1)NC(=O)C1(NC(=O)[C@H](SC(=O)C2CCCC2)C(C)C)CCCC1
